Only some compounds are listed: those with a hit (about 1.5% of all), similar ones and a draw of the others.
PKA-R2B act: activators of PKA-R2B holoenzyme, primary screen, biochemical, fluorescence polarization, Cy5-IP20, human. cAMP-dependent protein kinase catalytic subunit beta (Homo sapiens) + cAMP-dependent …. PKA-R2B holoenzyme dissociation; R2B truncated from residue 108, S112A mutant; 0% DMSO only, 100% 113 µM cGMP. activation, % at 11.4 µM. 340,000 tested, 0.079% active. AID 504700, 2011;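 active = activation above a cutoff set at the mean over all compounds plus 3 SD, cut at about 18% in these data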;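 also: higher means more holoenzyme dissociation and a rise in polarization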
S100A4 inh HTS: inhibitors of S100A4-myosin IIA peptide binding, primary screen, biochemical, fluorescence polarization, TAMRA-MyoIIA peptide. Protein S100-A4 (Homo sapiens), P26447. inhibition, % at 10.7 µM. 360,000 tested, 0.14% active. AID 652163, 2013;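 active = mean inhibition of at least 70% across replicates, with every replicate also reaching that level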
Target sequence (P26447 whole entry, looked up): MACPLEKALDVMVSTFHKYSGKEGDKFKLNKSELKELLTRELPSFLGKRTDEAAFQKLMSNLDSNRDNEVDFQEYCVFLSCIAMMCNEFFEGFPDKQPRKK
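System – human S100A4 monomer protein, biochemical binding assay · Buffer or medium – Calcium-containing HEPES buffer, pH 7.2 · Timing – 5 min between mix addition and reading · Also added – TAMRA-labelled myosin IIA heavy-chain peptide probe, 5 nM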
CRFR2-BP antag: antagonists of CRF-BP/CRF-R2 complex, primary screen, cell-based, HEK293, calcium dye fluorescence, uHTS; CRF-induced calcium fluorescence; inhibition, % at 11.8 µM; 350,000 tested, 0.59% active; AID 588475, 2011;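 active = inhibition of the ligand-induced calcium signal above about 50% at the single tested concentration, limit read from the data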
SIRT5 inh: SIRT5 desuccinylase inhibitors, primary screen, biochemical, fluorescence imaging, single point, set 5; NAD-dependent protein deacylase sirtuin-5, mitochondrial (Homo sapiens), Q9NXA8; AID 652115, 2013; Purified SirT5, succinyl-peptide AMC, trypsin-coupled fluorescence; 330,000 tested, 1.1% active; inhibition, % at 15 µM; in the data active = inhibition above about 15%
Target sequence (Q9NXA8 whole entry, looked up): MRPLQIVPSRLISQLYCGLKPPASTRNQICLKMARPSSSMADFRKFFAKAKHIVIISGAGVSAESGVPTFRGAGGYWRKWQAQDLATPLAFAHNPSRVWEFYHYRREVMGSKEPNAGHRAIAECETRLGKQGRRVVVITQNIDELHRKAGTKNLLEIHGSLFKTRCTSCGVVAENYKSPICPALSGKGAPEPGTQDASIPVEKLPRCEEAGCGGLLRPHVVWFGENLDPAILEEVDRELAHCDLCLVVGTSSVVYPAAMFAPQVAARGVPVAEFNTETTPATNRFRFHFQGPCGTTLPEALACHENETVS
PKA-R1A activ: activators of PKA-R1A holoenzyme, primary screen, biochemical, fluorescence polarization, Cy5-IP20, bovine R1A, mouse PKAc; cAMP-dependent protein kinase type I-alpha regulatory subunit (Bos taurus) + …; PKA-R1A dissociation; scaled: DMSO 0%, 113 µM cGMP 100%; activation, % at 11.4 µM; 340,000 tested, 0.083% active; AID 504707, 2011;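 active = percent activation above the mean of all tested compounds plus 3 SD, cut at about 19% in these data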;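 also: higher means more PKAc released from R1A so a rise in polarization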
Active calls of the source: *; nt = no result given; ! = repeats disagree.

SMILES | PKA-R2B act | S100A4 inh HTS | CRFR2-BP antag | SIRT5 inh | PKA-R1A activ
O=C(C[C@H]1C=C[C@@H](NC(=O)Cc2cccnc2)[C@H](CO)O1)Nc1ccc(-c2ccccc2)cc1 | nt | 11.9 | nt | 0.2 | nt
NC(=O)c1ccc(NCCc2ccccc2)c([N+](=O)[O-])c1 | -2.7 | -5.4 | -5.2 | -3.2 | 6.2
COc1ccc(NC(=O)c2cc(C3CC3)nc3c2cnn3C(C)C)cc1OC | -7.3 | -3.8 | -4.2 | 16.2* | -1.7
N#C/C(=C(/O)COc1ccc(Cl)cc1)c1nc2ccccc2s1 | -8.3 | 0.3 | 71.7* | -1.3 | 4.7
COc1ccc(-c2sc3cc(OC)ccc3c2-c2ccc(OCCN3CCOCC3)cc2)cc1 | -1.2 | -0.1 | 1.9 | -4.8 | -2.9
CC(C)NC(=O)N(C)C[C@H]1Oc2cc(-c3ccncc3)ccc2S(=O)(=O)N([C@H](C)CO)C[C@H]1C | nt | 4.3 | nt | -0.2 | nt
Cc1ccc(S(=O)(=O)Nc2ccc3c(c2)C(=O)N([C@@H](C)CO)C[C@H](C)[C@H](CN(C)Cc2ccc(C(F)(F)F)cc2)OCCCC[C@@H](C)O3)cc1 | nt | -2.9 | nt | 18.3* | nt
C[C@H]1CN([C@@H](C)CO)C(=O)c2cccc(NC(=O)c3ccc(-c4nccs4)cc3)c2O[C@H]1CN(C)S(C)(=O)=O | nt | -4.7 | nt | 16.7* | nt
O=C(CCl)NNC(=O)c1c(O)c2ccccc2[nH]c1=O | 0.0 | 1.0 | -7.2 | 0.9 | 1.3
COc1cccc(NC(=O)N(C)C[C@H]2Oc3cc(-c4ccccc4OC)ccc3S(=O)(=O)N([C@@H](C)CO)C[C@H]2C)c1 | nt | -12.3 | nt | -1.6 | nt
CCOC(=O)n1c(=O)n(Cc2ccccc2)c2ccccc21 | 2.5 | nt | 19.5 | nt | 3.1
Cc1c(-c2ncn[nH]2)sc(C#N)c1-c1ccccc1 | -12.7 | 3.6 | 58.8* | -5.0 | -2.4
CCCCC[C@H](C)N1C[C@@H](COCc2ccccc2)Oc2cc(N3CCC[C@H]3CO)ccc2S1(=O)=O | nt | 2.2 | nt | 20.7* | nt
COc1ccc(CN2CC3(C2)CN(C(=O)CN(C)C)[C@H](CO)c2[nH]c4cc(OC)ccc4c23)cc1 | nt | 4.6 | nt | -2.4 | nt
C[C@@H]1CN([C@@H](C)CO)C(=O)c2cccc(N(C)C)c2O[C@@H]1CN(C)C(=O)Nc1cccc2ccccc12 | nt | 81.4* | nt | 6.7 | nt
C[C@@H]1CN([C@@H](C)CO)C(=O)c2cc(Br)cnc2O[C@H]1CN(C)Cc1cccnc1 | 8.2 | 0.3 | 11.0 | 35.6*! | 0.8
Cn1c(=O)c2cc3ccccc3nc2n(C)c1=O | 3.6 | -6.4 | -6.0 | -5.2 | 2.3
C[C@@H](O)C#Cc1cnc2c(c1)C(=O)N([C@@H](C)CO)C[C@H](C)[C@@H](CN(C)C(=O)Nc1ccc(F)cc1)O2 | nt | 1.4 | nt | -0.2 | nt
O=C(Nc1cc(F)ccc1F)N1CC(=O)N2[C@@H](CO)[C@@H](c3ccc(C#CC4CCCCC4)cc3)[C@@H]2C1 | nt | -14.9 | nt | 21.0* | nt
Cc1ccc(S(=O)(=O)/N=C(/Nc2ccc([N+](=O)[O-])cc2[N+](=O)[O-])c2ccccc2)cc1 | -9.8 | -2.7 | 66.9* | 2.6 | -4.7
O=C(C[C@H]1C[C@H]2c3cc(NC(=O)C4CCC4)ccc3O[C@H]2[C@H](CO)O1)NCCN1CCCCC1 | nt | 11.7 | nt | 34.7* | nt
Cc1cc(NC(=O)CSc2nnc3ccc(-c4ccccc4)nn23)no1 | -3.4 | 2.5 | 1.7 | 25.6* | 6.0
O=C(Oc1cccc(C(=S)N2CCOCC2)c1)c1ccc([N+](=O)[O-])cc1[N+](=O)[O-] | 16.9 | -1.9 | -24.1 | 101.4* | 6.1
COc1ccc2c3c(n(C)c2c1)[C@H](CO)N(C(=O)Nc1ccc(F)cc1)CC31CCN(C)CC1 | nt | -11.1 | nt | nt | nt
COc1ccc(CNC(=O)C[C@H]2CC[C@@H](NC(=O)CN(C)C)[C@H](CO)O2)cc1 | nt | 7.4 | nt | 0.9 | nt
SMILES | PKA-R2B act | S100A4 inh HTS | CRFR2-BP antag | SIRT5 inh | PKA-R1A activ
COC(=O)CC1SC(=O)NC1=Nc1ccc(OC)cc1 (stereo not drawn) | -7.0 | nt | 73.3* | nt | -7.2
Cc1noc(/C=C/N(C)C)c1S(=O)(=O)N1CCCC(C(=O)N2CCCCC2)C1 (stereo not drawn) | -1.3 | -4.3 | 7.8 | 17.2* | -4.2
COC(=O)C1CN(C(=O)COc2ccc(C)cc2)c2ccccc2O1 (stereo not drawn) | 6.3 | -5.8 | 1.5 | 34.5* | -0.1
CCC(C(=O)NCCN1CCOCC1)n1c2ccccc2c2nc(=O)cc(C)n21 (stereo not drawn) | 5.5 | -8.1 | 51.5* | -1.2 | 11.5
COc1cc2c(cc1OC)C(=S)NC1(CCCC1)C2 | 3.9 | 3.8 | 0.7 | 38.1* | -8.7
CCCC(=O)NC(C)c1nc2ccccc2[nH]1 (stereo not drawn) | -5.8 | 1.4 | 58.1* | 0.2 | 3.2
O=C(C1CCOCC1)N1CC(=O)N2[C@@H](CO)[C@H](c3ccc(/C=C/c4ccccc4)cc3)[C@@H]2C1 | nt | -9.8 | nt | -0.3 | nt
C[C@H]1CN([C@@H](C)CO)C(=O)c2cccc(NS(=O)(=O)c3cccs3)c2O[C@@H]1CN(C)CC1CC1 | nt | 1.7 | nt | 0.7 | nt
COC(=O)C1(Cc2cc(-c3cccc(Br)c3)no2)CCN(C(=O)OC(C)(C)C)CC1 | 6.6 | -13.3 | 12.8 | -3.6 | -1.6
COC(=O)CC1=C(C)C(=O)CC2C(C)(C)CCCC12C (stereo not drawn) | -1.3 | -10.7 | -7.6 | 18.1* | -3.9
COCC#Cc1cnc2c(c1)C(=O)N([C@H](C)CO)C[C@H](C)[C@@H](CN(C)Cc1ccccc1F)O2 | nt | -3.3 | nt | -7.1 | nt
COC(=O)C1=C(C)NC(=O)CC1c1ccccc1F (stereo not drawn) | 1.7 | 3.7 | 0.2 | 0.2 | -8.8
CC(C)NC(=O)Nc1ccc2c(c1)C(=O)N([C@H](C)CO)C[C@@H](C)[C@H](CN(C)Cc1ccc(Cl)c(Cl)c1)OCCCC[C@@H](C)O2 | nt | 4.3 | nt | 4.6 | nt
O=C(N/N=C/c1ccccn1)c1ccncc1 | 5.7 | 1.4 | -3.9 | 5.7 | -5.3
O=C(O)c1cnc(-c2ccccc2)nc1Sc1ccc(Cl)cc1 | -4.9 | nt | 55.3* | nt | 1.1
Cc1ccccc1NC1=NC(=S)N(c2ccccc2)C12CCOC(C)(C)C2 (stereo not drawn) | -5.6 | nt | 2.8 | nt | -5.3
COC(=O)[C@H](Cc1c[nH]c2ccccc12)NCc1cccc(B(O)O)c1 | 7.1 | 2.8 | 7.1 | 26.2* | 9.8
O=C(NNC(=O)C12CC3CC(CC(C3)C1)C2)c1ccncc1 | 13.2 | 2.4 | 7.7 | -1.3 | -6.6
O=C1/C(=C/c2ccc(Br)cc2)Oc2cc(O)ccc21 | -6.2 | 1.1 | -13.9 | -0.6 | -8.9

Source: PubChem BioAssay
